Bioassay records (PubChem BioAssay)
IDH1 R132H inh – blocks human IDH1 R132H reductase activity; O75874; diaphorase/resazurin fluorescence, 60 min; inhibition, % at 10 µM; 70,000 tested, 0.18% active; AID 624101; in the data active = inhibition above about 34%; inconclusive = no clear call, values can overlap the other calls; inactive = below about 11%;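 also: 0% = DMSO and 100% = no enzyme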
Target sequence (O75874 whole entry R132H): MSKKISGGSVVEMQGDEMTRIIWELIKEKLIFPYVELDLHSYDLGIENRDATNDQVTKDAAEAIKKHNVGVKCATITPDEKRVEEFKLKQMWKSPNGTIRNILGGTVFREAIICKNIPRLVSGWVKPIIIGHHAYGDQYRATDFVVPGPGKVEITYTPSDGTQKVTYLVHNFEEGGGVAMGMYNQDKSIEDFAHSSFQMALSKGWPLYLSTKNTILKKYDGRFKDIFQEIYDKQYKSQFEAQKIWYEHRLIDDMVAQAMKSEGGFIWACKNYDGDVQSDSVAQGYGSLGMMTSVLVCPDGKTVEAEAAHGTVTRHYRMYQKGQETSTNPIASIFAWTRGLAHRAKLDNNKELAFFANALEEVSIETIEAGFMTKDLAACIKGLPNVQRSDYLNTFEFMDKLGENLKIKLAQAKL
GASC1 inh – blocks human GASC-1 (KDM4C) demethylase activity. 96,000 tested, 0.15% active. GST-KDM4C 2-372, H3K9me3 peptide, LANCE TR-FRET. AID 720574. inhibition, % at 12.5 µM;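 active = mean replicate inhibition above about 25%, with at least 55% of replicates also reaching it, limit read from the data, passing the limit was not always enough; inconclusive = only one of those two conditions met; inactive = neither condition met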
Target sequence (Q9H3R0 2-372 limits assumed): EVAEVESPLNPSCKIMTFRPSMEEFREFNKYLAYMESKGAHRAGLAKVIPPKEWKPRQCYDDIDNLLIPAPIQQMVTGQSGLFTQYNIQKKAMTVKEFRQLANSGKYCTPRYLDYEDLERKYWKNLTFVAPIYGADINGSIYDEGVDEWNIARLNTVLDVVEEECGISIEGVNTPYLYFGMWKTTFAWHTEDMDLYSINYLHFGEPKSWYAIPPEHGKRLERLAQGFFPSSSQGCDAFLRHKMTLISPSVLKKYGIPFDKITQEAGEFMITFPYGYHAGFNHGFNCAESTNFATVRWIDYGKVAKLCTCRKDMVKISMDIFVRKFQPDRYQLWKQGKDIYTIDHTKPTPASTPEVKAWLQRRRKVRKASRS
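material = GST-tagged GASC-1 (JMJD2C) catalytic fragment, aa 2-372 | amount = enzyme final amount 10 nM | medium = HEPES buffer, pH 7.5, plus ascorbate | also added = H3K9me3 peptide substrate, Fe(II), 2-oxoglutarate | dosing = single dose | times = 30 min demethylation and 1 h detection at room temperature | detection = LANCE TR-FRET | read-out basis = Fall in 671/618 emission ratio as inhibition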
T cruzi growth-1 – T. cruzi proliferation inhibition. T. cruzi beta-gal in NIH3T3, GalScreen luminescence, 90 h. inhibition, % at 8.34 µM. 77,000 tested, 5.9% active. AID 624255;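 active = mean inhibition above about 93%, with at least 55% of replicates each passing it, limit read from the data, passing the limit was not always enough; inconclusive = only one of those two conditions holds; inactive = neither condition holds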
T cruzi growth-2 – blocks T. cruzi growth in NIH3T3 host cells. shares compounds with T cruzi growth-1. T. cruzi beta-gal in NIH3T3, GalScreen luminescence, 90 h. inhibition, % at 8.35 µM. 5,600 tested, 72% active. AID 651739;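 active = mean replicate inhibition above about 95% and at least 55% of replicates individually reaching it, limit read from the data; inconclusive = only one of the two criteria is met; inactive = neither criterion is met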
T cruzi growth-3 – Trypanosoma cruzi proliferation inhibition | shares compounds with T cruzi growth-1 | T. cruzi beta-gal in NIH3T3, GalScreen luminescence, 90 h | inhibition, % at 2.09 µM | 5,600 tested, 21% active;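 active = mean inhibition above about 95%, with at least 55% of replicates also reaching it, limit read from the data; inconclusive = meets just one of the two conditions; inactive = meets neither condition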;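 also: plate controls were neutral control median for no effect and positive control median for full effect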
3T3 cytotox – NIH/3T3 (mouse) viability loss | shares compounds with T cruzi growth-1 | cytotoxicity (signal decrease), % at 8.35 µM | 5,600 tested, 14% active | NIH/3T3 viability, CellTiter-Glo ATP luminescence, 90 h;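 active = mean signal decrease across replicates above about 35% based on untreated-well scatter, with enough replicates individually passing, limit read from the data; inconclusive = no rule stated though some were filed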;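 also: 0% = median of neutral control wells and 100% = median of positive control wells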
NIH3T3 tox 2 – cytotoxicity in mouse NIH/3T3 fibroblasts. shares compounds with T cruzi growth-1. NIH/3T3 viability, CellTiter-Glo ATP luminescence, 90 h. inhibition, % at 24.9 µM. 5,600 tested, 56% active;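 active = mean loss of cell viability signal at or above a set limit, and enough replicates individually reaching it; inconclusive = meets only the mean limit or only the replicate share; inactive = meets neither condition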;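 also: 0% = median of neutral control wells and 100% = median of positive control wells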
* marks the source's active call; other numbers are inactive results; ? = inconclusive; nt = no result shown. Shown is part of a subset that was picked to be rich in hits.

SMILES | IDH1 R132H inh | GASC1 inh | T cruzi growth-1 | T cruzi growth-2 | T cruzi growth-3 | 3T3 cytotox | NIH3T3 tox 2
Cc1ccccc1-c1ccc2c(c1)O[C@@H](CN(C)C(=O)Nc1ccc(C(F)(F)F)cc1)[C@H](C)CN([C@H](C)CO)S2(=O)=O | -0.8 | -0.5 | 100.9* | 92.4 | 98.3* | 51.2* | 103.7*
CO[C@@H]1CN(C)C(=O)c2ccc(NC(=O)C3CC3)cc2OC[C@H](C)N(C(=O)CN(C)C)C[C@H]1C | -1.0 | 0.3 | nt | nt | nt | nt | nt
COc1ccccc1C(=O)Oc1c(CN2CCOCC2)cc(Cl)c2cccnc12 | -1.2 | nt | nt | nt | nt | nt | nt
CC(C)COC(=O)N(C)C[C@H]1OCc2cnnn2CCCC(=O)N([C@@H](C)CO)C[C@H]1C | -0.3 | nt | -1.1 | nt | nt | nt | nt
CC(=O)N1CCCCN2[C@H](C1)[C@H](c1ccc(-c3ccc(F)cc3)cc1)[C@@H]2CO | nt | 0.6 | 41.5 | nt | nt | nt | nt
COc1cccc(-c2ccc3c(c2)[C@@H]2[C@@H](CCN2C(=O)C2CCC2)[C@@H](CO)N3)c1 | nt | -0.9 | 19.2 | nt | nt | nt | nt
O=S(=O)(c1cccs1)N1CCCCN2[C@H](CO)[C@H](c3ccc(C4=CCCCC4)cc3)[C@@H]2C1 | nt | nt | 118.0* | 101.4* | 93.6 | 23.0 | 51.3*
N#Cc1cccc(-c2ccc([C@@H]3[C@@H](CO)N4CCCCN(C(=O)Nc5ccc(F)cc5)C[C@@H]34)cc2)c1 | nt | -0.4 | 109.1* | 105.8* | 75.1 | 46.6* | 98.0*
Cc1ccc(C(=O)CSc2nc3ccccc3o2)cc1[N+](=O)[O-] | -0.4 | nt | nt | nt | nt | nt | nt
C[C@H](CO)N1C[C@H](C)[C@@H](CN(C)Cc2ccccc2)OCCCC[C@H](C)Oc2ccc(NS(=O)(=O)c3ccc(Cl)cc3)cc2C1=O | nt | -1.2 | 67.8 | nt | nt | nt | nt
Cc1noc(C)c1NC(=O)Nc1ccc2c(c1)C(=O)N(C)[C@@H]1CC[C@@H](CC(=O)N[C@H]3CCN(Cc4ccccc4)C3)O[C@@H]1CO2 | nt | 0.6 | 106.9* | -12.9 | -29.3 | -15.4 | 0.4
CC1(C)CC(NC(=O)C(=O)NCC2COc3ccccc3O2)CC(C)(C)N1 (centres undefined) | 0.4 | nt | nt | nt | nt | nt | nt
COCc1cn(CC[C@@H]2CC[C@@H](NC(=O)Nc3ccc(OC)cc3)[C@H](CO)O2)nn1 | 0.2 | -0.8 | 2.9 | nt | nt | nt | nt
O=C(CCCCCCC(=O)Nc1ccccc1O)N/N=C/c1ccc(OCc2ccccc2)cc1O | 0.1 | nt | nt | nt | nt | nt | nt
COc1ccc(N(C(C)C(=O)Nc2ccc(Br)cc2F)S(C)(=O)=O)cc1 (centres undefined) | -0.1 | nt | nt | nt | nt | nt | nt
CC(C)(C)NC(=O)CSc1nnc(-c2ccccc2Cl)n1-c1ccccc1 | 0.1 | nt | nt | nt | nt | nt | nt
CNC[C@H]1Oc2cc(C#Cc3ccc(OC)cc3)ccc2S(=O)(=O)N([C@H](C)CO)C[C@@H]1C | -3.3 | -1.0 | 109.3* | 98.2* | ? | 38.6* | 105.3*
COc1ccc(NC(=O)CSc2ncnc3c2sc2nc(N4CCOCC4)c4c(c23)CC(C)(C)OC4)cc1 | 0.8 | nt | nt | nt | nt | nt | nt
Cc1ccc(S(=O)(=O)N(C)C[C@H]2OCCCC[C@@H](C)Oc3ccc(NC(=O)NC4CCCCC4)cc3C(=O)N([C@@H](C)CO)C[C@H]2C)cc1 | nt | -1.3 | 99.8* | 107.6* | 31.2 | -6.1 | -53.7
COC(=O)c1cc(O)cc(O)c1C(=O)c1c(O)c(Cl)c(C)c(Cl)c1OC | 3.4 | nt | nt | nt | nt | nt | nt
COc1ccc(S(=O)(=O)N(C)C[C@H]2OCCCC[C@@H](C)Oc3ccc(NS(=O)(=O)c4c(C)noc4C)cc3C(=O)N([C@H](C)CO)C[C@H]2C)cc1 | -1.5 | -0.9 | 80.3 | nt | nt | nt | nt
COc1ccc(Br)c(/C=N/NC(=O)CCCCC(=O)NO)c1 | 0.2 | nt | nt | nt | nt | nt | nt
C[C@@H]1CN([C@@H](C)CO)S(=O)(=O)c2ccc(C3=CCCCC3)cc2O[C@@H]1CN(C)Cc1cncnc1 | nt | 2.7 | 44.6 | nt | nt | nt | nt
C[C@H]1CN([C@@H](C)CO)S(=O)(=O)c2ccc(C#CC3CCCC3)cc2O[C@@H]1CN(C)C(=O)Cc1ccncc1 | nt | -3.7 | 121.9* | 104.6* | 94.2 | -0.8 | 100.8*
N#C[C@@H]1[C@@H](c2ccc(/C=C/c3ccccc3)cc2)[C@@H](CO)N1C(=O)C1CCCCC1 | nt | 0.1 | 102.3* | ? | 58.0 | 5.2 | 26.1
SMILES | IDH1 R132H inh | GASC1 inh | T cruzi growth-1 | T cruzi growth-2 | T cruzi growth-3 | 3T3 cytotox | NIH3T3 tox 2
CCC(=O)N(C)C[C@@H]1Oc2cc(C#CC3CCCCC3)ccc2S(=O)(=O)N([C@H](C)CO)C[C@@H]1C | 0.5 | 0.0 | 110.1* | 95.4* | 84.3 | 12.0 | 104.5*
COCC#Cc1ccc2c(c1)O[C@H](CN(C)Cc1ccc3c(c1)OCO3)[C@@H](C)CN([C@@H](C)CO)S2(=O)=O | 0.1 | 3.8 | nt | nt | nt | nt | nt
C[C@@H]1CCCCO[C@H](CN(C)C(=O)Nc2ccccc2)[C@@H](C)CN([C@H](C)CO)C(=O)c2cc(NC(=O)Nc3ccccc3)ccc2O1 | -0.2 | -1.1 | 37.2 | nt | nt | nt | nt
C[C@@H]1CN([C@@H](C)CO)S(=O)(=O)c2ccc(C#CC3CC3)cc2O[C@H]1CN(C)Cc1ccccn1 | -0.1 | 2.4 | ? | 99.7* | 79.3 | 64.5* | 72.2*
CCCC#Cc1cnc2c(c1)C(=O)N([C@@H](C)CO)C[C@@H](C)[C@@H](CN(C)Cc1ccccc1)O2 | nt | -0.2 | nt | nt | nt | nt | nt
N#C[C@@H]1[C@H](c2ccc(C3=CCCCC3)cc2)[C@@H](CO)N1C(=O)NC1CCCC1 | nt | 4.8 | nt | nt | nt | nt | nt
Cc1cc(C(=O)Nc2cccc3c2O[C@H](CN(C)Cc2ccc(Oc4ccccc4)cc2)[C@H](C)CN([C@@H](C)CO)C3=O)n(C)n1 | nt | 0.3 | -29.9 | nt | nt | nt | nt
COc1ccc(S(=O)(=O)N(C)C[C@@H]2OCCCC[C@H](C)Oc3ccc(NC(=O)Nc4ccc(F)cc4)cc3C(=O)N([C@@H](C)CO)C[C@H]2C)cc1 | nt | -1.5 | 64.0 | nt | nt | nt | nt
C[C@H]1CCCCO[C@@H](CN(C)C)[C@@H](C)CN([C@@H](C)CO)C(=O)c2cc(NC(=O)C3CCCCC3)ccc2O1 | 0.6 | -0.8 | -7.2 | nt | nt | nt | nt
COc1cccc(S(=O)(=O)Nc2ccc3c(c2)[C@H]2C[C@H](CC(=O)NCc4cccc(F)c4)O[C@@H](CO)[C@H]2O3)c1 | -0.9 | -2.0 | ? | 82.5 | 11.7 | -9.9 | -12.0
COc1ccc(OC)c(NC(=O)c2ccc(N(C)S(=O)(=O)c3ccc(OC)c(OC)c3)cc2)c1 | -0.1 | nt | nt | nt | nt | nt | nt
COc1cccc(-c2ccc3c(c2)[C@H]2[C@H](CCN2C(=O)C2CCCCC2)[C@H](CO)N3)c1 | nt | -1.2 | nt | nt | nt | nt | nt
O=C(Nc1cc(F)ccc1F)N1CCCCN2[C@H](C1)[C@@H](c1ccc(-c3ccccc3)cc1)[C@@H]2CO | nt | -2.0 | 99.2* | 101.1* | 101.7* | 61.5* | 105.7*
C[C@H](CO)N1C[C@H](C)[C@@H](CN(C)Cc2ccc(Oc3ccccc3)cc2)Oc2ccc(NC(=O)Nc3cccc4ccccc34)cc2C1=O | nt | -0.6 | 117.1* | 99.0* | 77.6 | ? | 23.8
C[C@H](CO)N1C[C@H](C)[C@H](CN(C)C(=O)Nc2ccc(F)cc2)OCCCC[C@H](C)Oc2ccc(NC(=O)NC3CCCCC3)cc2C1=O | nt | 0.2 | 102.4* | 106.3* | 71.1 | 12.3 | 10.6
N#C[C@@H]1[C@@H](c2ccc(C#Cc3ccc(F)cc3)cc2)[C@H](CO)N1C(=O)C1CCC1 | nt | -1.9 | 87.1 | nt | nt | nt | nt
